Data set [1] deals with T1, Histone-lysine N-methyltransferase SETD7 (Homo sapiens) (UniProt Q8WTS6).
T1 sequence (whole entry): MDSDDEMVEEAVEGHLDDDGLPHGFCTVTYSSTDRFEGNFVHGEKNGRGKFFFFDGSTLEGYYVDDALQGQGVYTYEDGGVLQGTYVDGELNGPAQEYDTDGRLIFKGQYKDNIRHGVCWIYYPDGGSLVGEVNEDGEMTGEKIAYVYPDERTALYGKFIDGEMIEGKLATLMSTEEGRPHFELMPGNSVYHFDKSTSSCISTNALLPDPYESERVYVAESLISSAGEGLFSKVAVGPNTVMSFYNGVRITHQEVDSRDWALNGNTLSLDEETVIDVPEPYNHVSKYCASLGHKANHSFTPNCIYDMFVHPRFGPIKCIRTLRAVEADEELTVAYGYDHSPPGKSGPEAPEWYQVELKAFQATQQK
Kind of data set: Inhibition of Set7/9 in human MCF7 cells assessed as suppression of beta-estradiol-induced cell viability incubated for 4 days by haemocytometer. It counts as cell-based. Summed up: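 MCF7 cells (1.5 × 10^4 per well) switched to estrogen-free medium after 24 h. Drug added with or without 10 nM β-estradiol, 4 days' incubation. Cells counted by hemocytometer. Four independent assays.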

In data set [2] the target is T1, Histone-lysine N-methyltransferase SETD7 (Homo sapiens). Kind of data set: Inhibition of Set7/9 in human MCF7 cells assessed as suppression of beta-estradiol-induced pS2 mRNA expression at 14 to 43 uM preincubated for 24 hrs followed by beta-estradiol addition measured after 24 hrs by RT-PCR analysis.
The target in data set [3] is T2, Histone-lysine N-methyltransferase SETD7 (Homo sapiens, UniProt Q8WTS6).
T2 sequence (Q8WTS6 whole entry): T1 sequence (whole entry)
Kind of data set: Inhibition of recombinant Set7/9 (unknown origin) expressed in Escherichia coli BL21 (DE3) using biotinylated histone H3-derived peptide/SAM as substrate by alphaLISA. (In general: In Alpha technology, singlet oxygen from a donor bead excites a nearby acceptor bead.)

In data set [4] the test system is MCF7. Kind of data set: Antitumor activity against Fucci introduced human MCF7 cells xenografted in Balb/c-nu/nu mouse at 20 mg/kg, ip qd administered as continuous dose for 8 days measured every 3 to 4 days until day 15. The class given is functional, organism-based. Summed up: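 Female Balb/C-nu/nu mice, 7 weeks old, each inoculated with about 2 × 10^7 Fucci-MCF7 cells in the mammary gland. Dosing started when tumors reached about 100 mm3, 13 days after inoculation. 20 mg/kg given ip once daily, days 1–8, in saline with 10% ethanol; a vehicle group ran alongside. Caliper tumor volume (a2b)/2 and body weight were recorded every 3 or 4 days to day 15. Six mice per group, mean ± SE.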
A general note: A xenograft is tissue or cells of one species grown in another, often human tumour cells in immunodeficient mice.

For data set [5], the target named is T1, Histone-lysine N-methyltransferase SETD7 (Homo sapiens). Kind of data set: Inhibition of Set7/9 in human MCF7 cells assessed as reduction of ERalpha expression after 48 hrs by immunoblotting analysis. The class given is cell-based. Summed up:
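MCF7 cells (1 × 10^5 per well) treated either with a concentration series for 48 h or with 43 μM over a time course. RIPA-sonicated lysates were immunoblotted for ERα with enhanced chemiluminescence readout.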

Data set [6] shares this target. Kind of data set: Inhibition of Set7/9 in human MCF7 cells assessed as ERalpha destabilization at 43 uM for 36 hrs by immunoblotting analysis in presence of proteasome inhibitor MG132. It counts as cell-based. Summed up:
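MCF7 cells treated with or without 43 μM drug for 36 h, then MG132 added for 12 h. Cells lysed by sonication in RIPA buffer with protease inhibitors. ERα read by SDS-PAGE/PVDF immunoblot with chemiluminescent detection.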
(In general: In western blotting, separated proteins are transferred to a membrane and probed.)

For data set [7] the target is unchanged. Kind of data set: Competitive inhibition of recombinant Set7/9 (unknown origin) expressed in Escherichia coli BL21 (DE3) using varying Ac-KRSK-MCA peptide as substrate in presence of SAM preincubated for 1 hr followed by substrate addition measured after 15 mins by Lineweaver-Burk plot analysis. Put shortly:
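His6-tagged Set7/9 purified by Ni2+ affinity from E. coli BL21(DE3) after induction with 0.1 mM IPTG at 18 °C for 24 h. Kinetics were run in a fluorogenic HMT assay using Ac-KRSK-MCA peptide, with either SAM or peptide concentration varied. Initial velocities were analysed by Lineweaver–Burk plot, four independent assays.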

Data set [8] deals with Mus musculus. Kind of data set: Effect on body weight in Balb/c-nu/nu mouse xenografted with Fucci introduced human MCF7 cells at 20 mg/kg, ip qd administered as single dose. The settings on record: in vivo. It counts as ADME, organism-based. Put shortly:
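Female Balb/C-nu/nu mice, 7 weeks old, carried mammary Fucci-MCF7 xenografts (about 2 × 10^7 cells) grown to about 100 mm3. A single ip dose of 20 mg/kg in saline with 10% ethanol was given on day 1; a vehicle group ran alongside. Caliper tumor volume (a2b)/2 and body weight were recorded every 3 or 4 days to day 15. Tumor volume relative to day 1; six mice, mean ± SE.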

The source made the active and inactive calls. The rule behind the calls is not given here.

A word on the IC50: it is the concentration needed to halve the response being measured. Take `CN1CCC(=C2c3ccccc3C=Cc3ccccc32)CC1` [CYPROHEPTADINE]: the inhibition entry in data set [1] and in data set [5] was “Dose-dependent effect” each time. Further, the inhibition entry in data set [2] and in data set [7] was “Active” in each case. Also, the IC50 in data set [3] is 1000 nM. For the same compound, the TGI entry in data set [4] was “Active”. Further, the inhibition result in data set [6] was “inactive”. Besides, in data set [8], the Activity result is “Non-toxic”.

Source of the values: ChEMBL document CHEMBL3808369, “Identification of Cyproheptadine as an Inhibitor of SET Domain Containing Lysine Methyltransferase 7/9 (Set7/9) That Regulates Estrogen-Dependent Transcription” (J Med Chem, 2016).
